Assay results reported in the M2OR odorant receptor database.

How the values were obtained:
Details in all cases: stereoisomer not certain
[1] = biological target: T1, UniProt L7N210
T1 sequence (whole entry): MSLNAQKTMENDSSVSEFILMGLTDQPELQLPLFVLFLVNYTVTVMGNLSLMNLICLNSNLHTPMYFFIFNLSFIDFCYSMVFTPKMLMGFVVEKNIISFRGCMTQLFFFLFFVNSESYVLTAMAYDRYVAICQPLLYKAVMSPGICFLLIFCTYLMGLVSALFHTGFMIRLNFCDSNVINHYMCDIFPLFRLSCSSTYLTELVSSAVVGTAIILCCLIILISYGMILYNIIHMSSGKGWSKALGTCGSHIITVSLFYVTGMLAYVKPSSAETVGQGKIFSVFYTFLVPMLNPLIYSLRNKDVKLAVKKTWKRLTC
Summary of the method: (§1)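 Transient luciferase assays in mammalian cell lines were common, though methods varied by source. The values come from published papers and their supplementary material, with extra details from the original authors when needed. Responsive refers to a measured signal the original authors judged statistically different from baseline, and non-responsive (inactive) to the remainder.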

[2] = biological target: T2, UniProt Q3KPB0
T2 sequence (whole entry): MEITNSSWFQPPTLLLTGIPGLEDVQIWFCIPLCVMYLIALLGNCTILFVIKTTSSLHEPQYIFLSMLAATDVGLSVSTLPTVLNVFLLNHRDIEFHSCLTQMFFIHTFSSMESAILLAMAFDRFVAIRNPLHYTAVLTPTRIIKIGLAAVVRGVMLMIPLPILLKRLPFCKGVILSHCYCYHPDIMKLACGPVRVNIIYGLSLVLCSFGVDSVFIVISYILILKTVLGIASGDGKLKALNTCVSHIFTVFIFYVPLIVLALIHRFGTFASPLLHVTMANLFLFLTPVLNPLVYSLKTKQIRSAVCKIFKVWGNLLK
Summary of the method: as §1

[3] = biological target: T3, UniProt Q3U0P3
T3 sequence (whole entry): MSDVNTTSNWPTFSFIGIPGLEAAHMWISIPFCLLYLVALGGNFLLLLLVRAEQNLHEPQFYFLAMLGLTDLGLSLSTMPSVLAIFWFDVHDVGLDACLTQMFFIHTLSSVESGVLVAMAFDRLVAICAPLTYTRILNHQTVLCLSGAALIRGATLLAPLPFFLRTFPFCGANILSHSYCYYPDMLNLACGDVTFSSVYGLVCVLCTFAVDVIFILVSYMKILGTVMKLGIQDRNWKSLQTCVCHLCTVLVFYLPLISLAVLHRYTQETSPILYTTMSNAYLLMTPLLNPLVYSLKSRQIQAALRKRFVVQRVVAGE
Summary of the method: as §1

[4] = biological target: T4, UniProt Q7TQU8
T4 sequence (whole entry): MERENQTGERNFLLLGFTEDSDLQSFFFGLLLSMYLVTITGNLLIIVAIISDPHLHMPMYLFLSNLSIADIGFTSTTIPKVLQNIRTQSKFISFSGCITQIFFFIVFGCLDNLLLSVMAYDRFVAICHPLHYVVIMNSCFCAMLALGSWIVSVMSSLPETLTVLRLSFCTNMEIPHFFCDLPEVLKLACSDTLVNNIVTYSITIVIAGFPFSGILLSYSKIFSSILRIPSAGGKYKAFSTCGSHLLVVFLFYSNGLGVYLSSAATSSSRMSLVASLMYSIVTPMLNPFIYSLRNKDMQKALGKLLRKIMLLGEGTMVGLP
Summary of the method: as §1

[5] = biological target: T5, UniProt Q7TQV4
T5 sequence (whole entry): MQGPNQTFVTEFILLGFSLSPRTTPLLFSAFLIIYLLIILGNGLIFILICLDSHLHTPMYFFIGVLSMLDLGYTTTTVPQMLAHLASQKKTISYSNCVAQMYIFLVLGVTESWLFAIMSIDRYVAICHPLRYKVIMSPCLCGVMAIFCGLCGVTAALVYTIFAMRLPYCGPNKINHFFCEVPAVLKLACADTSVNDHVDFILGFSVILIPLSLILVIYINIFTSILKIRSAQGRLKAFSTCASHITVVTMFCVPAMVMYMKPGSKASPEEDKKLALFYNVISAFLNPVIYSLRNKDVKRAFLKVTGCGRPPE
Summary of the method: as §1

[6] = biological target: T6, UniProt Q7TR71
T6 sequence (whole entry): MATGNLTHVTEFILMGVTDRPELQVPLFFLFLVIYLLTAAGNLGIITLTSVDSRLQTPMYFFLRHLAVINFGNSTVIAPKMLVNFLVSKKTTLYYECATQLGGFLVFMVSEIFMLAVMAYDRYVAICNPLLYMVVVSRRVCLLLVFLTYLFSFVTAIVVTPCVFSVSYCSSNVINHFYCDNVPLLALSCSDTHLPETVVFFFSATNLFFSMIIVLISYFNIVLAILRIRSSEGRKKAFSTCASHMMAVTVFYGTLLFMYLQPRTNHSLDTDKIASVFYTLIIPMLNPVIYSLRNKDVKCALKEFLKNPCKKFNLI
Summary of the method: as §1

[7] = biological target: T7, UniProt Q7TR79
T7 sequence (whole entry): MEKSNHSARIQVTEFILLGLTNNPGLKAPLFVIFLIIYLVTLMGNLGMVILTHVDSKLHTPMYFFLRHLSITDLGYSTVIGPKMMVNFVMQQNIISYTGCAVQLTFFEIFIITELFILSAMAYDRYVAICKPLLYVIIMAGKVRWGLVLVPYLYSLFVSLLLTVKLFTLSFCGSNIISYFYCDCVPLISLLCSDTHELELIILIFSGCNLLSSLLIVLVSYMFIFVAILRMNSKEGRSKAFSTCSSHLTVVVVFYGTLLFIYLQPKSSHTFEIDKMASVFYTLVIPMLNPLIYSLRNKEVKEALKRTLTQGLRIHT
Summary of the method: as §1

[8] = biological target: T8, UniProt Q7TRA3
T8 sequence (whole entry): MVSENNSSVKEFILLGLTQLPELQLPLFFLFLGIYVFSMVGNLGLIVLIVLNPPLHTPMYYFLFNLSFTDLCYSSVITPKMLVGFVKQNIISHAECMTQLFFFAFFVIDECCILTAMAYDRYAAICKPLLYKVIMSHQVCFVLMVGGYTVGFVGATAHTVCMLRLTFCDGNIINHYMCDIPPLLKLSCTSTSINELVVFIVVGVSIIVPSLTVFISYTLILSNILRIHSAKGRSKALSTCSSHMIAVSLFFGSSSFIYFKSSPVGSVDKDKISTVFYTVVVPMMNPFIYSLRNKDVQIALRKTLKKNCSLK
Summary of the method: as §1

[9] = biological target: T9, UniProt Q7TRE4
T9 sequence (whole entry): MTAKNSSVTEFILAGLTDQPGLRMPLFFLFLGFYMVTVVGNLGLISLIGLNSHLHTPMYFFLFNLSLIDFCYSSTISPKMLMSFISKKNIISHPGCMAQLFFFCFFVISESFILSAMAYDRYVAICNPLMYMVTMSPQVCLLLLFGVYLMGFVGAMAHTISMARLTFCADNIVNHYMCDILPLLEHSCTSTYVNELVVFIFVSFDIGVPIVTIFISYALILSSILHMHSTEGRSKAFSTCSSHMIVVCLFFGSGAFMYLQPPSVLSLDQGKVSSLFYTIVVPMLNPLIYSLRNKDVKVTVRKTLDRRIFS
Summary of the method: as §1

[10] = biological target: T10, UniProt Q7TRW1
T10 sequence (whole entry): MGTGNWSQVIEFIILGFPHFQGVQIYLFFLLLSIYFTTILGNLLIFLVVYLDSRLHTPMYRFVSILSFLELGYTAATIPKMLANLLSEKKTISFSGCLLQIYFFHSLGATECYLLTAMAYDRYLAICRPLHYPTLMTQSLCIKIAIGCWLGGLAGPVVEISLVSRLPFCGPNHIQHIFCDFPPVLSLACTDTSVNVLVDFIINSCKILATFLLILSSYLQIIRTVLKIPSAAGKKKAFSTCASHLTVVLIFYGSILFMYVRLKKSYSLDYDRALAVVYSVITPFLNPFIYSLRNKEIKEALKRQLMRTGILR
Summary of the method: as §1

[11] = biological target: T11, UniProt Q7TRX0
T11 sequence (whole entry): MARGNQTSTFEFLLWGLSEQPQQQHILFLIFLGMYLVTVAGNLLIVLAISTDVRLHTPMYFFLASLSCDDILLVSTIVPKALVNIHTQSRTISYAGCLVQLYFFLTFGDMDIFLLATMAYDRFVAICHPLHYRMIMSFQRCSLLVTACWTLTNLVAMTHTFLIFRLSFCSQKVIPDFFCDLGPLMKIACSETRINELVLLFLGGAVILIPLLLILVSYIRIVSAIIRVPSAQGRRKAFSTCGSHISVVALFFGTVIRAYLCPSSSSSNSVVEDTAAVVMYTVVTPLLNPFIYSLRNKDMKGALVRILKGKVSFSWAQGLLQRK
Summary of the method: as §1

[12] = biological target: T12, UniProt Q8VEU7
T12 sequence (whole entry): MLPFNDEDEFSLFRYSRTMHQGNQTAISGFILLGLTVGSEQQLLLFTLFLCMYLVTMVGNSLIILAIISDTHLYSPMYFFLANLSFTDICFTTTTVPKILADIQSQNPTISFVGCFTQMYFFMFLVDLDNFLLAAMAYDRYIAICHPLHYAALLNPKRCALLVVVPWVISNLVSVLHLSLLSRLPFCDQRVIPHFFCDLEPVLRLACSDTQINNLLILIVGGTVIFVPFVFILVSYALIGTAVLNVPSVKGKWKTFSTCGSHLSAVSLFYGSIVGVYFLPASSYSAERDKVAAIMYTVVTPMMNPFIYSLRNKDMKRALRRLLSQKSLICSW
Summary of the method: as §1

[13] = biological target: T13, UniProt Q8VF05
T13 sequence (whole entry): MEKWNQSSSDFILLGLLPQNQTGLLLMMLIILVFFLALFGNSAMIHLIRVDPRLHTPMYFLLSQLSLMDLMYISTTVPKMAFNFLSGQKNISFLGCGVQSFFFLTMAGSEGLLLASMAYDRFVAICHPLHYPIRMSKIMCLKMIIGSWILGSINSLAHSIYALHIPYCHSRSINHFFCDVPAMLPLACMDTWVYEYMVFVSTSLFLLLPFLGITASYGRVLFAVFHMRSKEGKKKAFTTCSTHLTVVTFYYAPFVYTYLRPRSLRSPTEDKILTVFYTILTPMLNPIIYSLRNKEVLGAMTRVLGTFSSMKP
Summary of the method: as §1

[14] = biological target: T14, UniProt Q8VF24
T14 sequence (whole entry): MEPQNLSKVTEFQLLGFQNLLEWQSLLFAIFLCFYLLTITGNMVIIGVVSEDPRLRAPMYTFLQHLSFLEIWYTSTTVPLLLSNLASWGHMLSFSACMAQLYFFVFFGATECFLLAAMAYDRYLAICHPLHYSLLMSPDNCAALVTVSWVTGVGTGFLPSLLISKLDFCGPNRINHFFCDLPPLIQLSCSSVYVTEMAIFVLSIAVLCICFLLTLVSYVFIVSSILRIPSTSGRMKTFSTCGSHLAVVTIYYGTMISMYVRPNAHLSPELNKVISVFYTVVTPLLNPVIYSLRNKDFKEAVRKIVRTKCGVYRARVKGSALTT
Summary of the method: as §1

[15] = biological target: T15, UniProt Q8VF43
T15 sequence (whole entry): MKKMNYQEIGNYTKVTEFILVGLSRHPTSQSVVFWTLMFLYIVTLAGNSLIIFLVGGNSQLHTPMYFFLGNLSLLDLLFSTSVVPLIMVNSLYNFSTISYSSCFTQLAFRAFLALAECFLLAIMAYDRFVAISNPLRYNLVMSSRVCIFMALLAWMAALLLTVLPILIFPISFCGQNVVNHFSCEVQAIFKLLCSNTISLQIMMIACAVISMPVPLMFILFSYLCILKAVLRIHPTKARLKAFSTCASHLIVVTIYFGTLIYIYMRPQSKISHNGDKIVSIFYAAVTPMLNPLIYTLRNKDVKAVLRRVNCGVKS
Summary of the method: as §1

[16] = biological target: T16, UniProt Q8VF44
T16 sequence (whole entry): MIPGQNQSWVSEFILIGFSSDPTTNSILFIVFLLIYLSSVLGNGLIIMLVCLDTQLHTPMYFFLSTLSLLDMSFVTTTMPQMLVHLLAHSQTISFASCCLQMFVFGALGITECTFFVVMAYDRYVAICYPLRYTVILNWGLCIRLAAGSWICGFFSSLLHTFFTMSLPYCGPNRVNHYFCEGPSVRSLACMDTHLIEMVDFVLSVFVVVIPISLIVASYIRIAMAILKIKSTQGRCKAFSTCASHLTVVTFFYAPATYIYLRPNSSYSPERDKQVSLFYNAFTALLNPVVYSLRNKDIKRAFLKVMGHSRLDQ
Summary of the method: as §1
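Note: active if original authors judged signal statistically different from baseline.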

| SMILES | odorant receptor agonist call [1] | odorant receptor agonist call [2] | odorant receptor agonist call [3] | odorant receptor agonist call [4] | odorant receptor agonist call [5] | odorant receptor agonist call [6] | odorant receptor agonist call [7] | odorant receptor agonist call [8] | odorant receptor agonist call [9] | odorant receptor agonist call [10] | odorant receptor agonist call [11] | odorant receptor agonist call [12] | odorant receptor agonist call [13] | odorant receptor agonist call [14] | odorant receptor agonist call [15] | odorant receptor agonist call [16] |
| --- | --- | --- | --- | --- | --- | --- | --- | --- | --- | --- | --- | --- | --- | --- | --- | --- |
| O=c1cc(O)c2ccccc2o1 | inactive | inactive | inactive | inactive | inactive | inactive | inactive | inactive | inactive | inactive | inactive | inactive | inactive | inactive | inactive | inactive |
| Cc1ccc(OC(=O)Cc2ccccc2)cc1 | inactive | inactive | inactive | inactive |  |  | inactive |  |  |  | inactive |  |  |  | inactive |  |
| CCCCC(Br)C(=O)O (configuration not stated) | active | inactive | inactive | inactive |  |  | inactive |  |  |  | inactive |  |  |  | inactive |  |
| COc1ccc(C=O)cc1 | active | inactive | inactive | inactive |  |  | inactive |  |  |  | inactive |  |  |  | inactive |  |
| O=Cc1ccccc1 | inactive | inactive | inactive | inactive |  |  | inactive |  |  |  | inactive |  |  |  | inactive |  |
| CCC1CCC(=O)O1 (configuration not stated) | inactive |  |  |  | active | active |  | inactive | inactive | inactive |  | inactive | active | inactive |  | inactive |
| O=Cc1ccc2c(c1)OCO2 | active | inactive | inactive | inactive |  |  | inactive |  |  |  | inactive |  |  |  | inactive |  |
| C=CCOC(=O)Cc1ccccc1 | inactive | inactive | inactive | inactive | inactive | inactive | inactive | inactive | inactive | inactive | inactive | inactive | active | inactive | inactive | inactive |
